In ChEMBL document CHEMBL4425096, “Synthesis and Biological Evaluation of 4-Anilino-quinazolines and -quinolines as Inhibitors of Breast Cancer Resistance Protein (ABCG2)” (J Med Chem, 2016):

Key:
[1] = biological target: T1, Broad substrate specificity ATP-binding cassette transporter ABCG2 (Homo sapiens, UniProt Q9UNQ0); assay: Inhibition of c-terminal GFP-tagged human ABCG2 expressed in MDCK2 cells preincubated for 30 mins before Hoechst 33342 addition by Hoechst 33342 accumulation assay; format: cell-based
T1 sequence (Q9UNQ0 whole entry): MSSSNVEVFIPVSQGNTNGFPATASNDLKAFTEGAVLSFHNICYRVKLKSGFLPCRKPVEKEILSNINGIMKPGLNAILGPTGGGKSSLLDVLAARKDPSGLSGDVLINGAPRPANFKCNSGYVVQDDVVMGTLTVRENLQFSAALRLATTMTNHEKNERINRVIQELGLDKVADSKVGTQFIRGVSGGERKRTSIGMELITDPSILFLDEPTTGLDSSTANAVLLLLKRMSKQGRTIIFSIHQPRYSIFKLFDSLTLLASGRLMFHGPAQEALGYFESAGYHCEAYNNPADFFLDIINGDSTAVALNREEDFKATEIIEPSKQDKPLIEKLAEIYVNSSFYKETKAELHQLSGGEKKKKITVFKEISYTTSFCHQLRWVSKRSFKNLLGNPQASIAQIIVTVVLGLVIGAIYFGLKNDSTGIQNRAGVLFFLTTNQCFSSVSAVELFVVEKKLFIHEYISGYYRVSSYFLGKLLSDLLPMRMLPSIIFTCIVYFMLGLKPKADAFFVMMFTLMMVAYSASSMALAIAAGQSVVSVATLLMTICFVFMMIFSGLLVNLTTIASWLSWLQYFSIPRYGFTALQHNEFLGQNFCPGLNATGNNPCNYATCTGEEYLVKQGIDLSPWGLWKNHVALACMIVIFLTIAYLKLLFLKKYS
Summary of the method: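 MDCK II cells transfected with human ABCG2 fused C-terminally to GFP, washed in Krebs-HEPES buffer pH 7.0; ~30,000 cells/well, compound 30 min at 37 °C. 6 µM Hoechst 33342 solution added, fluorescence (ex 355/em 460 nm) every 60 s to 120 min. Final methanol ≤5%, DMSO ≤0.1%.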

[2] = biological target: T1, Broad substrate specificity ATP-binding cassette transporter ABCG2; assay: Inhibition of c-terminal GFP-tagged human ABCG2 expressed in MDCK2 cells preincubated for 30 mins before Pheophorbide A addition by Pheophorbide A assay; format: cell-based
[3] = Intrinsic cytotoxicity against parental MDCK2 cells incubated for 72 hrs by MTT assay; format: cell-based, Canis lupus familiaris, MDCK-II; details: dog
Summary of the method: (§1)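 MDCK II cells incubated 72 h with compound dilutions, then MTT added; viability from formazan formation. […] Methanol (≤1.8%) and DMSO (≤1%) vehicle tested alone.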

ABCG2 [4] = assay: Therapeutic index, ratio of GI50 for intrinsic cytotoxicity against MDCK2 cells over-expressing human ABCG2 top IC50 for inhibition of c-terminal GFP-tagged human ABCG2 expressed in MDCK2 cells; format: toxicity, cell-based; details: dog, read-out: RatioGI50
Summary of the method: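 Ratio of MTT GI50 (72 h, MDCK II) to IC50 from the Hoechst 33342 accumulation assay.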

[5] = Intrinsic cytotoxicity against MDCK2 cells over-expressing human ABCG2 incubated for 72 hrs by MTT assay; format: ADME, cell-based, Canis lupus familiaris, MDCK-II; details: dog; summary of the method: as §1
ABCG2 [6] = assay: Therapeutic index, ratio of GI50 for intrinsic cytotoxicity against MDCK2 cells over-expressing human ABCG2 top IC50 for inhibition of c-terminal GFP-tagged human ABCG2 expressed in MDCK2 cells relative to Ko143; format: toxicity, cell-based; details: dog, read-out: TI
ABCB1 = ABCB1 (Homo sapiens, UniProt P08183); assay: Inhibition of ABCB1 in human A2780adr cells at 10 uM preincubated for 30 mins before calcein AM addition by calcein AM assay relative to CsA; format: cell-based; details: probe calcein AM
Chain of ABCB1 (P08183 whole entry): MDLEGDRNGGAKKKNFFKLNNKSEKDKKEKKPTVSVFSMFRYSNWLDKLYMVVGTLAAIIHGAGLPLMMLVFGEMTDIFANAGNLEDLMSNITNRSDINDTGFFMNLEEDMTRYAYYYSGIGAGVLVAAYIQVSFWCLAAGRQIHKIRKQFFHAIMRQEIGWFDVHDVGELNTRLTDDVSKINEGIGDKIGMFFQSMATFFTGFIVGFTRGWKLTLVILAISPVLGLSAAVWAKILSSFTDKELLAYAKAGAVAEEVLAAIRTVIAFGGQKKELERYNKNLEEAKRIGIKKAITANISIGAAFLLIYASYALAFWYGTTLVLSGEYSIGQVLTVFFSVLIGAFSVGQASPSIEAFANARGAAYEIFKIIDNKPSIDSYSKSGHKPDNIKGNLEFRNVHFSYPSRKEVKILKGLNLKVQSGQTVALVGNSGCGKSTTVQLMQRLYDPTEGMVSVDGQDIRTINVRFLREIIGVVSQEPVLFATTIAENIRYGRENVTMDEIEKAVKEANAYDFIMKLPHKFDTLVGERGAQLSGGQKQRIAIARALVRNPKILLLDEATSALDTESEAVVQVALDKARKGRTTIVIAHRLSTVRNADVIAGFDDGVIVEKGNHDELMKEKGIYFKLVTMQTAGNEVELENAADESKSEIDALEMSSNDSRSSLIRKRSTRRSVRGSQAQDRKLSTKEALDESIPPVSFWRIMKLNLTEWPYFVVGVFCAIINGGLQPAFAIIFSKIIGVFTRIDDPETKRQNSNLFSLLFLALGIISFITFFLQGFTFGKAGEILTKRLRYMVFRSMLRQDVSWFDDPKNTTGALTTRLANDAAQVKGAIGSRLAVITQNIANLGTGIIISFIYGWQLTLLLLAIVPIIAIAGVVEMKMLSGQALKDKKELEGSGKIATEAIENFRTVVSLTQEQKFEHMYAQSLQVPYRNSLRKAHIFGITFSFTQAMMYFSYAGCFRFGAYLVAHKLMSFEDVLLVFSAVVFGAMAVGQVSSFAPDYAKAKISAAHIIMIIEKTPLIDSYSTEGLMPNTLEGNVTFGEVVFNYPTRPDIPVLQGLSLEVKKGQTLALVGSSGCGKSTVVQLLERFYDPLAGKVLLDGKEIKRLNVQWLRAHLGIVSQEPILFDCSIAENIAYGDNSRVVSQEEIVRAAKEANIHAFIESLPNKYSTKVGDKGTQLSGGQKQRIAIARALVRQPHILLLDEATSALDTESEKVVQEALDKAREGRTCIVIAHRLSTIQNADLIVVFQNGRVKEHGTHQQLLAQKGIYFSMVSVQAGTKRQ
Summary of the method: (§2)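 A2780adr cells (ABCB1-overexpressing, doxorubicin-selected one passage every 10 passages) washed three times in Krebs-HEPES buffer pH 7.0; ~30,000 cells/well with compound dilutions, 30 min at 37 °C, 5% CO2. Calcein AM added (1.25 µM solution), fluorescence (ex 485/em 520 nm) read every 60 s for 60 min at 37 °C. Single-point screen at 10 µM relative to cyclosporine A; IC50 from full curves.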

ABCC1 = ABCC1 (Homo sapiens, UniProt P33527); assay: Inhibition of ABCC1 in human H69AR cells at 10 uM preincubated for 30 mins before calcein AM addition by calcein AM assay relative to CsA; format: cell-based; details: probe calcein AM
Chain of ABCC1 (P33527 whole entry): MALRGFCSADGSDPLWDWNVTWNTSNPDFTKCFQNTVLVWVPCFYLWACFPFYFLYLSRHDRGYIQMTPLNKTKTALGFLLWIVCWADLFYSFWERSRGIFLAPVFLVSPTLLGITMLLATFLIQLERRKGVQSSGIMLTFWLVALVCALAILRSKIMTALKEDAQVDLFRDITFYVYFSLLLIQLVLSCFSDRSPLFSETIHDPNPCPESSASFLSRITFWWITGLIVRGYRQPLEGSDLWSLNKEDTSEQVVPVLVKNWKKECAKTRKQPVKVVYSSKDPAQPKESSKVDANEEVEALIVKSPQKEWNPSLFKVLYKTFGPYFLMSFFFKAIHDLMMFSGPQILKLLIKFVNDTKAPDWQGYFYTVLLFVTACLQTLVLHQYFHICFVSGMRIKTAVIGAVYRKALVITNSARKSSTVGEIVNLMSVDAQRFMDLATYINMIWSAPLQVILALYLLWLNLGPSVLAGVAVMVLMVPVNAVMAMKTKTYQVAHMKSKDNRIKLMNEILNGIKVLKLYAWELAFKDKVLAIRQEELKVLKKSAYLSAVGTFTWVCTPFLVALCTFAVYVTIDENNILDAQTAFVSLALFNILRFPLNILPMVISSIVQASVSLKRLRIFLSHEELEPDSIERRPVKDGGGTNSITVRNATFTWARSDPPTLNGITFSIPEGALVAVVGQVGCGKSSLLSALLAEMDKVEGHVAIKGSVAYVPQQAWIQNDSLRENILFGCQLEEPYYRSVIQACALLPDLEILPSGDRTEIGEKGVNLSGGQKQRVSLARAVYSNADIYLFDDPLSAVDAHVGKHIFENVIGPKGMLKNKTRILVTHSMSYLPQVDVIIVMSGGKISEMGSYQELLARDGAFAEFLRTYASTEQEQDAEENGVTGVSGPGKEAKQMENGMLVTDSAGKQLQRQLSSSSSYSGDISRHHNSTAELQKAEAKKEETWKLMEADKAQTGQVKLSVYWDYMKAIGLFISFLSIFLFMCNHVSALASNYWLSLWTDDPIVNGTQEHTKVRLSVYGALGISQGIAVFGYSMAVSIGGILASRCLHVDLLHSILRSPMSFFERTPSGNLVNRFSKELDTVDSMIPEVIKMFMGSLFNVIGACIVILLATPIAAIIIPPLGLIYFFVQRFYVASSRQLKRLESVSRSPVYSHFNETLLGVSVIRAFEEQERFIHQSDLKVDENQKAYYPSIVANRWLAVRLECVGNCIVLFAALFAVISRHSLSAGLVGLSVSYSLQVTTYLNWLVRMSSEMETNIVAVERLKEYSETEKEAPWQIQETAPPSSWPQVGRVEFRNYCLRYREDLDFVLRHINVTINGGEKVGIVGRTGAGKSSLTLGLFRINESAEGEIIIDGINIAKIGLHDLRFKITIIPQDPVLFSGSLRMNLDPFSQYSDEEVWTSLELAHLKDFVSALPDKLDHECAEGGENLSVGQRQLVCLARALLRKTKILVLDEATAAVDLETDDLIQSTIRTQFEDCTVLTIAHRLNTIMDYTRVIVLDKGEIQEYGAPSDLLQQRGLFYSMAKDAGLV
Summary of the method: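 H69AR cells (ABCC1-overexpressing) washed in Krebs-HEPES buffer pH 7.0; ~30,000 cells/well preincubated with compound 30 min at 37 °C, 5% CO2. Then 1.25 µM calcein AM solution added, fluorescence at ex 485/em 520 nm every 60 s for 60 min at 37 °C. Screened at 10 µM; activity expressed relative to cyclosporine A.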

[7] = biological target: ATP-dependent translocase ABCB1 (Homo sapiens, UniProt P08183); assay: Inhibition of ABCB1 in human A2780adr cells preincubated for 30 mins before calcein AM addition by calcein AM assay; format: cell-based; summary of the method: as §2
Chain of ATP-dependent translocase ABCB1 (P08183 whole entry): as the sequence (P08183 whole entry) above

COc1cc(Nc2nc(-c3ccccc3)nc3ccccc23)ccc1Br
IC50 [1]: 0.289 µM
IC50 [2]: 0.202 µM

CC(=O)Nc1cccc(Nc2nc(-c3ccccc3)nc3ccccc23)c1
GI50 at 72 h [3]: 30.9 µM
selectivity ratio (ABCG2 [4]): 46.4
IC50 [1]: 0.278 µM
GI50 at 72 h [5]: 12.9 µM
IC50 [2]: 0.224 µM

O=[N+]([O-])c1cc(Nc2nc(-c3ccccc3)nc3ccccc23)ccc1O
GI50 at 72 h [3]: 152 µM
selectivity ratio (ABCG2 [4]): 655
selectivity ratio (ABCG2 [6]): 13
IC50 [1]: 0.08 µM
GI50 at 72 h [5]: 52.4 µM
IC50 [2]: 0.113 µM

CC(=O)Nc1cccc(Nc2cc(-c3ccccc3)nc3ccccc23)c1
inhibition at 10 µM (ABCB1): > 25%
inhibition at 10 µM (ABCC1): > 25%
IC50 [1]: 1.63 µM
IC50 [7]: 0.66 µM

COc1ccc(Nc2nc(-c3ccccc3)nc3ccccc23)cc1F
IC50 [1]: 0.872 µM
IC50 [2]: 0.689 µM

O=C(O)c1ccc(Nc2nc(-c3ccccc3)nc3ccccc23)cc1
inhibition at 10 µM (ABCC1): > 25%
IC50 [1]: 6.38 µM

CC(C)(C)OC(=O)c1ccc(Nc2nc(-c3ccccc3)nc3ccccc23)cc1
IC50 [1]: 5.65 µM

Cc1ccc(Nc2nc(-c3ccccc3)nc3ccccc23)cc1
IC50 [1]: 1.48 µM

CC(C)(C)c1cccc(Nc2nc(-c3ccccc3)nc3ccccc23)c1
IC50 [1]: 1.07 µM

Ic1ccc(Nc2nc(-c3ccccc3)nc3ccccc23)cc1
GI50 at 72 h [3]: 8.85 µM
selectivity ratio (ABCG2 [4]): 15.1
IC50 [1]: 0.612 µM
GI50 at 72 h [5]: 9.25 µM

Cc1cccc(Nc2nc(-c3ccccc3)nc3ccccc23)c1
GI50 at 72 h [3]: 24 µM
inhibition at 10 µM (ABCB1): > 25%
selectivity ratio (ABCG2 [4]): 11.1
IC50 [1]: 1.15 µM
GI50 at 72 h [5]: 12.8 µM
IC50 [7]: 3 µM

C#Cc1cccc(Nc2nc(-c3ccccc3)nc3ccccc23)c1
IC50 [1]: 0.672 µM
IC50 [2]: 0.513 µM

Fc1cccc(Nc2nc(-c3ccccc3)nc3ccccc23)c1
GI50 at 72 h [3]: 27.5 µM
selectivity ratio (ABCG2 [4]): 48.5
IC50 [1]: 0.355 µM
GI50 at 72 h [5]: 17.2 µM
IC50 [2]: 0.405 µM

Ic1cccc(Nc2nc(-c3ccccc3)nc3ccccc23)c1
GI50 at 72 h [3]: 16.6 µM
IC50 [1]: 0.791 µM
GI50 at 72 h [5]: 4.75 µM

Fc1cccc(Nc2cc(-c3ccccc3)nc3ccccc23)c1
IC50 [1]: 2.13 µM

O=C(Nc1ccccc1C(=O)Nc1ccc(CCN2CCc3ccccc3C2)cc1)c1cnc2ccccc2c1
IC50 [1]: 0.704 µM
IC50 [2]: 0.741 µM

CC(C)(C)c1ccc(Nc2nc(-c3ccccc3)nc3ccccc23)cc1
IC50 [1]: 1.06 µM

COc1ccc2c3c([nH]c2c1)[C@H](CC(C)C)N1C(=O)[C@H](CCC(=O)OC(C)(C)C)NC(=O)[C@@H]1C3
GI50 at 72 h [3]: 10.9 µM
GI50 at 72 h [5]: 11.1 µM

O=S(=O)(F)c1ccc(Nc2nc(-c3ccccc3)nc3ccccc23)cc1
IC50 [1]: 0.556 µM

COc1ccc(Nc2nc(-c3ccccc3)nc3ccccc23)cc1OC
GI50 at 72 h [3]: 17 µM
inhibition at 10 µM (ABCB1): > 25%
selectivity ratio (ABCG2 [4]): 148
IC50 [1]: 0.152 µM
GI50 at 72 h [5]: 22.5 µM
IC50 [7]: 1.86 µM

N#Cc1ccc(Nc2cc(-c3ccccc3)nc3ccccc23)cc1
inhibition at 10 µM (ABCB1): > 25%
IC50 [1]: 0.846 µM
IC50 [7]: 4.74 µM

N#Cc1ccc(Nc2nc(-c3ccccc3)nc3ccccc23)cc1
GI50 at 72 h [3]: 16.6 µM
selectivity ratio (ABCG2 [4]): 113
IC50 [1]: 0.0699 µM
GI50 at 72 h [5]: 7.96 µM
IC50 [2]: 0.0845 µM

CSc1cccc(Nc2nc(-c3ccccc3)nc3ccccc23)c1
inhibition at 10 µM (ABCC1): > 25%
IC50 [1]: 1.19 µM

Clc1ccc(Nc2nc(-c3ccccc3)nc3ccccc23)cc1
GI50 at 72 h [3]: 14.8 µM
selectivity ratio (ABCG2 [4]): 8.13
IC50 [1]: 0.83 µM
GI50 at 72 h [5]: 6.75 µM

Oc1ccc(Nc2nc(-c3ccccc3)nc3ccccc23)cc1
GI50 at 72 h [3]: 26.9 µM
selectivity ratio (ABCG2 [4]): 59.8
IC50 [1]: 0.204 µM
GI50 at 72 h [5]: 12.2 µM
IC50 [2]: 0.304 µM

CSc1cccc(Nc2cc(-c3ccccc3)nc3ccccc23)c1
inhibition at 10 µM (ABCB1): > 25%
inhibition at 10 µM (ABCC1): > 25%
IC50 [1]: 1.9 µM
IC50 [7]: 1.42 µM

COc1cccc(Nc2cc(-c3ccccc3)nc3ccccc23)c1
inhibition at 10 µM (ABCB1): > 25%
IC50 [1]: 0.951 µM
IC50 [7]: 2.78 µM

Cc1cc(Nc2nc(-c3ccccc3)nc3ccccc23)ccc1I
IC50 [1]: 1.46 µM

Fc1ccc(Nc2nc(-c3ccccc3)nc3ccccc23)cc1
GI50 at 72 h [3]: 25.6 µM
selectivity ratio (ABCG2 [4]): 27.4
IC50 [1]: 1.06 µM
GI50 at 72 h [5]: 29 µM

COC(=O)c1ccc(Nc2nc(-c3ccccc3)nc3ccccc23)cc1
inhibition at 10 µM (ABCC1): > 25%
IC50 [1]: 0.944 µM
